In the library only some 3.5% were active in any assay of this set; here they are far more common.
thrombin 1536 – blocks human thrombin protease activity | 220,000 compounds, 0.26% hits | inhibition, % at 5 µM | AID 1046 | alpha-thrombin, Boc-VPR-AMC fluorogenic substrate cleavage;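 active means inhibition at or above 40%; inactive means inhibition below 40%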
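System – human alpha-thrombin · Medium – pH 7.5 Tris (50 mM) with NaCl 150 mM, Tween 20 0.05% · Compound – single-point dosing at 5 µM, 0.2% DMSO · Incubation – enzyme reaction carried out at room temperature · Technique – fluorescence of released AMC, ex 355 nm, em 460 nm · Read-out basis – % inhibition of thrombin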
STAT3 act-1 – STAT3 signaling activation. U3A cells, IL-6 STAT3-luciferase reporter, luminescence; 100% = signal with IL-6 EC80 alone. activation (% of control), % at 5.6 µM. 190,000 compounds, 0.91% hits;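 active means activation above the screen-wide mean of compound activation plus 3 SD, cut at about 130% in these data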
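Material: human STAT1-deficient U3A cells with stable STAT3-luciferase reporter / Probe or stimulus: IL-6 stimulus at 33 ng/mL final / Schedule: 1 h compound pre-exposure, 6 h IL-6 stimulation, 37 °C / Technique: luminescence / Read-out basis: percent of IL-6-only median luminescence / Control set: IL-6-only high control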
FXIa inh – factor XIa (human) inhibition. P03951. purified FXIa, Boc-Glu-Ala-Arg-AMC fluorogenic substrate. inhibition, % at 5 µM. 220,000 compounds, 0.14% hits. AID 798;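 active means inhibition of at least 40%; inactive means inhibition below 40%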;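 further: fluorescence of freed AMC excited at 355 nm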
hK5 inh – kallikrein 5 (human) inhibition. Q9Y337. recombinant hK5, fluorogenic AMC substrate cleavage. inhibition, % at 5 µM. 210,000 compounds, 0.59% hits;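 active means inhibition of 40% or more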
Target sequence (Q9Y337 67-293 limits assumed): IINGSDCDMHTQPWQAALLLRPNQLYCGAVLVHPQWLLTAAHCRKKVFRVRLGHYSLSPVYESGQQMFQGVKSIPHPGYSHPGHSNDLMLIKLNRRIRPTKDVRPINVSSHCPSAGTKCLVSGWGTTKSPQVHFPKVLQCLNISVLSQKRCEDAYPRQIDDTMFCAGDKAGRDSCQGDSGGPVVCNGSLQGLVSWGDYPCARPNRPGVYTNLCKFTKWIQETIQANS
AHR act – activators of human aryl hydrocarbon receptor; P35869; AHR-responsive luciferase reporter cells, luminescence; activation, % at 5 µM; 320,000 compounds, 2.5% hits; AID 2796; in the data active means activation above about 47%
FXIIa inh – factor XIIa (human) inhibition; 220,000 compounds, 0.3% hits; P00748; AID 800; purified FXIIa, Boc-QGR-AMC fluorogenic substrate, 2 h; inhibition, % at 5 µM; in the data active means inhibition above about 40%
STAT3 act-2 – confirmation of STAT3 signaling activators; shares compounds with STAT3 act-1; U3A STAT3-luciferase reporter, IL-6 potentiation, luminescence; U3A cells lack STAT1; 100 means same as IL-6 alone; potentiation (% of control), % at 5.7 µM; 1,200 compounds, 64% hits; AID 1267;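 active means percent activation of the STAT3 luciferase reporter above a set limit taken from the earlier primary screen, cut at about 130% in these data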
NFkB act 2 – counter-screen for STAT3 activators: NF-kappaB activation; shares compounds with STAT3 act-1; human cells, NF-kappaB reporter activation; activation (% of control), % at 5.7 µM; 1,200 compounds, 11% hits; AID 1309; in the data active means activation above about 120%;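 further: reporter induced by TNF-alpha stimulation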
STAT1 act STAT3c – counter-screen for STAT3 activators: STAT1 activation | shares compounds with STAT3 act-1 | NIH 3T3 STAT1-luciferase reporter, IFN-gamma, luminescence | activation (% of control), % at 5.7 µM | 1,200 compounds, 13% hits;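 active means activation above the solvent-only control well mean plus 3 SD, set per screening run, cut at about 120% in these data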
Hits are given with their value; - = inactive; . = no result given.

SMILES	thrombin 1536	STAT3 act-1	FXIa inh	hK5 inh	AHR act	FXIIa inh	STAT3 act-2	NFkB act 2	STAT1 act STAT3c
O=C(Nc1nc(-c2cccs2)cs1)c1cccc(S(=O)(=O)N2CCCCCC2)c1	-	140	-	-	-	-	-	-	125
O=C(Nc1ccccc1O)c1csc2c1CCCC2	-	151	-	-	-	-	149	-	-
Oc1ccc(Cl)cc1/C=C/c1ccc2cccc(O)c2n1	49	167	-	-	.	-	156	-	-
CCOCCCNC(=O)C(NC(=O)Cc1c[nH]c2ccccc12)c1ccccc1 (stereo unspecified)	-	144	-	-	-	-	135	-	-
N#CCC(=O)Nc1ccc(C(=O)N2CCN(c3ccccn3)CC2)cc1	.	.	.	.	-	.	.	.	.
CC(C(=O)Nc1nc(-c2ccc(F)cc2)cs1)N1C(=O)C2CC=CCC2C1=O (stereo unspecified)	.	.	.	.	-	.	.	.	.
CCn1c(SCC(=O)c2c[nH]c3ccccc23)nnc1-c1cccs1	-	-	-	-	-	-	.	.	.
Cc1ccccc1Nc1nc(-c2sc(NC(=O)c3ccco3)nc2C)cs1	-	-	-	-	-	-	.	.	.
COc1cc2sc3cc(NCc4ccc5c(c4)OCO5)ccc3c(=O)c2cc1OC	.	.	.	.	-	.	.	.	.
CC(/C=N/n1c(-c2ccco2)n[nH]c1=S)=C\c1ccco1	-	-	-	-	-	-	.	.	.
CC1=C(C(=O)OC2CCCC2)C(c2coc3ccccc3c2=O)C2=C(CCCC2=O)N1 (stereo unspecified)	-	137	-	-	-	-	-	-	-
C/C(N)=C(/C#N)C(=O)CSc1nnc(COc2ccccc2Cl)o1	-	139	-	-	-	-	134	-	-
Cc1ccc(N/N=C2\CS(=O)(=O)N(C)c3ccsc32)cc1	-	141	-	-	-	-	144	121	-
O=c1[nH]nc(Cc2ccc3ccccc3n2)c2ccccc12	-	147	-	-	-	-	-	-	-
CCCn1c(N2CCN(CC(=O)c3c[nH]c4ccccc34)CC2)nc2c1c(=O)[nH]c(=O)n2C	-	147	-	-	-	-	139	-	-
CC1=C(C(=O)OCC2CCCO2)C(c2coc3ccccc3c2=O)C2=C(CCCC2=O)N1 (stereo unspecified)	-	143	-	-	-	-	161	-	-
O=S(=O)(NC1CCN(S(=O)(=O)c2c(F)cccc2F)CC1)c1ccc2c(c1)OCCO2	.	.	.	.	-	.	.	.	.
COc1ccc(-n2c(N)c(-c3nc4ccccc4n3C)sc2=S)cc1	-	148	-	-	-	-	173	-	-
Cc1[nH]c2c(C)cccc2c(=O)c1Br	-	-	-	-	-	-	.	.	.
O=S(=O)(c1ccc(Br)cc1)N1CCN(c2ccc3nnc(-c4ccccc4)n3n2)CC1	-	167	-	-	-	-	144	-	-
Cc1ccc(-n2nc3c(=O)n(C(C)C(=O)NCCC4=CCCCC4)nc(C)c3c2C)cc1 (stereo unspecified)	.	.	.	.	-	.	.	.	.
CCN(CC)CCNC(=O)c1cc(Br)c(N)cc1OC	.	.	.	.	-	.	.	.	.
O=C(Oc1c(Cl)cc(Cl)c2ccccc12)N1CCCC1	-	143	-	-	-	-	151	-	-
Cc1ccc(C(=O)/C=C/c2ccccc2[N+](=O)[O-])cc1	-	138	-	-	-	-	162	121	125
CCOC(=O)c1nnc(-c2ccc(C)cc2)nc1Sc1ccc(Cl)cc1	-	-	-	-	-	-	.	.	.
SMILES	thrombin 1536	STAT3 act-1	FXIa inh	hK5 inh	AHR act	FXIIa inh	STAT3 act-2	NFkB act 2	STAT1 act STAT3c
COC(=O)c1sccc1NC(=O)c1cc2c(s1)CCCC2	-	170	-	-	-	-	146	-	-
Oc1cccc2ccc(/C=C/c3cccs3)nc12	-	148	-	-	70	-	189	121	-
O=C(N/N=C\c1cccs1)c1ccccc1-n1cccc1	-	138	-	-	-	-	148	-	-
Cc1ccc(C)c(N=Nc2nc3ccccc3n2C)c1	-	176	-	-	62	-	223	154	237
CC(C)(C)OC(=O)N1CCC(NC(=O)c2[nH]cnc2C(=O)Nc2cccc(Cl)c2)CC1	.	.	.	.	-	.	.	.	.
COc1ccc(/C(C)=N/Nc2nc3ccccc3nc2C)cc1	-	.	-	-	-	-	.	.	.
CN(C)C(=O)COC(=O)/C=C/c1ccccc1[N+](=O)[O-]	-	162	-	-	-	-	143	-	-
CCSc1nc2sc3c(c2c(=O)[nH]1)CCc1ccccc1-3	-	144	-	-	57	-	152	-	-
COc1ccccc1N(C(C)=O)c1nc(C)cc(C)c1C#N	-	165	-	-	48	-	152	-	-
CN1CCN(S(=O)(=O)c2cccc(C(=O)NCc3ccccc3Cl)c2)CC1	-	-	-	-	-	-	.	.	.
Cc1ccc(C)c(S(=O)(=O)N2CCN(C(=O)CCC(=O)c3cc(C)sc3C)CC2)c1	.	.	.	.	-	.	.	.	.
O=C(/C=C/c1ccc(S(=O)(=O)N2CCOCC2)cc1)NCCCn1ccnc1	-	-	-	.	-	-	.	.	.
COc1cccc(N2CCN(CC(=O)Nc3ccccc3C(=O)NCCc3ccccc3)CC2)c1	.	.	.	.	-	.	.	.	.
CCCCN(C(=O)c1ccncc1)c1c(N)n(CCC)c(=O)[nH]c1=O	.	.	.	.	-	.	.	.	.
CSCC[C@H](NC(=O)OC(C)(C)C)c1nnc(SCc2cccc(F)c2)o1	-	142	-	-	-	-	-	-	-
COc1cc(OC)cc(C(=O)OC/C(O)=C(\C#N)c2nc3ccccc3[nH]2)c1	-	.	-	-	-	-	.	.	.
CN1CCN(c2ccc(CNS(=O)(=O)c3ccc(F)cc3Cl)cc2)CC1	.	.	.	.	-	.	.	.	.
Cc1cc(NC(=O)CSc2ncccc2C(=O)O)no1	-	-	-	-	-	-	.	.	.
COc1ccc(CNC(=O)c2cccc(-c3ccc(C)c4ccccc34)n2)cc1	-	-	-	-	-	-	.	.	.
CCOC(=O)C1=C(C)Nc2ccccc2N=C1NC(=O)Cc1ccc(OC)cc1	-	-	-	-	-	-	.	.	.
COCCn1c(-c2ccccc2)csc1=Nc1cccnc1	-	-	-	-	-	-	.	.	.
Cc1ccc(Cl)cc1NC(=O)c1cc2ccccc2cc1O	-	.	-	-	-	-	.	.	.
COc1ccc(Cl)c(Cn2c(NCc3ccco3)nc3c2c(=O)n(C)c(=O)n3C)c1	-	-	-	-	-	-	.	.	.
O=C(N/N=C/c1ccc(OCC(=O)N2CCCCC2)cc1)c1ccccc1O	-	141	-	-	-	-	146	-	-
CCOC(=O)CSC1=NC(=O)/C(=C/c2ccc(Br)cc2)S1	-	-	-	-	-	-	.	.	.
CC(C)Cc1cc(C(=O)Nc2cc(Cl)ccc2Cl)no1	-	138	-	-	-	-	137	-	-

Screening results deposited in PubChem by several laboratories.
